# Tested on: HEK-293T; call rule not given here
# Experiment: Cytotoxicity against human HEK293T cells assessed as reduction in cell viability at 10 uM measured after 24 hrs by CCK8 assay
# Assay type: cell-based
row,SMILES,Activity
1,C=C1CC[C@H]2[C@@H](/C=C(\C)C(=O)[C@@]3(O)C[C@H](C)[C@H](O)[C@@H]3[C@H]1O)C2(C)C,Non-Toxic
2,C=C1[C@H](O)C[C@H]2[C@@H](/C=C(\C)C(=O)[C@@]3(OC(C)=O)C[C@H](C)[C@H](OC(=O)c4ccccc4)[C@@H]3[C@H]1OC(C)=O)C2(C)C,Non-Toxic
3,C=C1CC[C@H]2[C@@H](/C=C(\C)C(=O)[C@@]3(OC(C)=O)C[C@H](C)[C@H](OC(=O)/C=C/c4ccccc4)[C@@H]3[C@H]1O)C2(C)C,Toxic
4,C=C1C(=O)C[C@H]2[C@@H](/C=C(\C)C(=O)[C@@]3(OC(C)=O)C[C@H](C)[C@H](OC(=O)c4ccccc4)[C@@H]3[C@H]1OC(C)=O)C2(C)C,Toxic
5,C=C1CC[C@H](C(C)(C)O)/C=C/C(C)=C\[C@@]2(O)C[C@H](C)[C@H](OC(=O)c3ccccc3)[C@@H]2[C@H]1OC(C)=O,Non-Toxic
6,C=C1CC[C@H]2[C@@H](/C=C(\C)C(=O)[C@@]3(OC(C)=O)C[C@H](C)[C@H](O)[C@@H]3[C@H]1OC(=O)/C=C/c1ccccc1)C2(C)C,Toxic
7,C=C1[C@H](OC(C)=O)C[C@H]2[C@@H](/C=C(\C)C(=O)[C@@]3(O)C[C@H](C)[C@H](OC(C)=O)[C@@H]3[C@H]1OC(C)=O)C2(C)C,Non-Toxic
8,CC(=O)O[C@]12C[C@H](C)[C@H](OC(=O)c3ccccc3)[C@@H]1/C=C(\CO)C(=O)C[C@H]1[C@@H](/C=C(\C)C2=O)C1(C)C,Non-Toxic
9,C=C1CC[C@H]2[C@@H](C[C@@H](C)C(=O)[C@@]3(OC(C)=O)C[C@H](C)[C@H](OC(=O)c4ccccc4)[C@@H]3[C@H]1OC(C)=O)C2(C)C,Non-Toxic
10,CC(=O)OC/C1=C/C[C@H]2[C@@H](/C=C(\C)C(=O)[C@@]3(OC(C)=O)C[C@H](C)[C@H](OC(=O)c4ccccc4)[C@@H]3[C@H]1OC(C)=O)C2(C)C,Non-Toxic
11,C=C1[C@H](OC(=O)c2cccnc2)C[C@H]2[C@@H](/C=C(\C)C(=O)[C@@]3(OC(C)=O)C[C@H](C)[C@H](OC(=O)c4ccccc4)[C@@H]3[C@H]1OC(C)=O)C2(C)C,Non-Toxic
12,C=C1[C@H](OC(=O)c2ccco2)C[C@H]2[C@@H](/C=C(\C)C(=O)[C@@]3(O)C[C@H](C)[C@H](O)[C@@H]3[C@H]1O)C2(C)C,Non-Toxic
13,C=C1CC[C@H]2[C@@H]([C@@H]3O[C@]4(C=C3C)C[C@H](C)[C@H](OC(=O)c3ccccc3)[C@@H]4[C@H]1OC(C)=O)C2(C)C,Non-Toxic
14,C=C1CC[C@H](C(C)(C)OC)/C=C/C(C)=C\[C@@]2(O)C[C@H](C)[C@H](OC(=O)c3ccccc3)[C@@H]2[C@H]1OC(C)=O,Non-Toxic
15,CC(=O)O[C@@H]1[C@H]2[C@@H](OC(=O)c3ccccc3)[C@@H](C)C[C@]2(OC(C)=O)C(=O)/C(C)=C/[C@@H]2[C@H](CC[C@H]1C)C2(C)C,Non-Toxic
16,C=C1[C@H](OC(C)=O)C[C@H]2[C@@H](/C=C(\C)C(=O)[C@@]3(O)C[C@H](C)[C@H](O)[C@@H]3[C@H]1O)C2(C)C,Non-Toxic
17,CC(=O)O[C@]12C[C@H](C)[C@H](OC(=O)c3cccnc3)[C@@H]1[C@H]1O[C@@]1(C)CC[C@H]1[C@@H](/C=C(\C)C2=O)C1(C)C,Non-Toxic

row,SMILES,Activity
1,CC(=O)O[C@H]1[C@@H](C)[C@H](OC(=O)c2ccccc2)C[C@H]2[C@@H](C[C@@H](C)C(=O)[C@@]3(OC(C)=O)C[C@H](C)[C@H](OC(=O)c4ccccc4)[C@H]13)C2(C)C,Non-Toxic
2,C=C(C)[C@@H]1/C=C/C(C)=C\[C@@]2(O)C[C@H](C)[C@H](OC(=O)c3ccccc3)[C@@H]2[C@@H](OC(C)=O)C(=C)CC1,Non-Toxic
3,C=C1CC[C@H]2[C@@H](/C=C(\C)C(=O)[C@@]3(OC(C)=O)C[C@H](C)[C@H](OC(=O)/C=C/c4ccccc4)[C@@H]3[C@H]1OC(C)=O)C2(C)C,Non-Toxic
4,C=C1CC[C@H]2[C@@H](/C=C(\C)C(=O)[C@@]3(O)C[C@H](C)[C@H](O)[C@@H]3C1=O)C2(C)C,Toxic
5,C=C1[C@H](OC(=O)c2ccccc2)C[C@H]2[C@@H]([C@H]3O[C@]3(C)C(=O)[C@@]3(OC(C)=O)C[C@H](C)[C@H](OC(=O)c4ccccc4)[C@@H]3[C@H]1OC(C)=O)C2(C)C,Non-Toxic
6,C=C1[C@H](OC(=O)c2ccccc2)C[C@H]2[C@@H](/C=C(\C)C(=O)[C@@]3(OC(C)=O)C[C@H](C)[C@H](OC(=O)c4ccccc4)[C@@H]3[C@H]1OC(C)=O)C2(C)C,Non-Toxic
7,C=C1[C@H](OC(=O)c2ccccc2)C[C@H]2[C@@H](/C=C(\C)C(=O)[C@@]3(O)C[C@H](C)[C@H](O)[C@@H]3[C@H]1OC(=O)c1ccccc1)C2(C)C,Non-Toxic
8,C=C1[C@H](OC(=O)c2ccccc2)C[C@H]2[C@@H](/C=C(\C)[C@H](OC(C)=O)[C@@]3(O)C[C@H](C)[C@H](OC(=O)c4ccccc4)[C@@H]3[C@H]1OC(C)=O)C2(C)C,Non-Toxic
9,C=C1CC[C@H]2[C@@H](/C=C(\C)C(=O)[C@@]3(OC(C)=O)C[C@H](C)[C@H](OC(=O)c4cccnc4)[C@@H]3[C@H]1OC(C)=O)C2(C)C,Non-Toxic
10,CC(=O)OC/C1=C/C[C@H]2[C@@H](/C=C(\C)C(=O)[C@@]3(O)C[C@H](C)[C@H](OC(C)=O)[C@@H]3[C@H]1OC(C)=O)C2(C)C,Non-Toxic
11,CC(=O)O[C@@H]1[C@H]2[C@@H](OC(=O)c3ccccc3)[C@@H](C)C[C@]2(OC(C)=O)C(=O)[C@@]2(C)O[C@@H]2[C@@H]2[C@H](C[C@@H](OC(=O)c3ccccc3)[C@]13CO3)C2(C)C,Non-Toxic
12,C=C1[C@H](OC(=O)c2ccccc2)C[C@H]2[C@@H](/C=C(\C)C(=O)[C@@]3(O)C[C@H](C)[C@H](OC(=O)c4ccccc4)[C@@H]3[C@H]1OC(C)=O)C2(C)C,Non-Toxic
13,C=C1[C@H](OC(=O)c2cccs2)C[C@H]2[C@@H](/C=C(\C)C(=O)[C@@]3(O)C[C@H](C)[C@H](O)[C@@H]3[C@H]1O)C2(C)C,Non-Toxic
14,C/C1=C\[C@@H]2[C@H](CC(=O)/C(COC(=O)c3ccccc3)=C/[C@H]3[C@@H](O)[C@@H](C)C[C@]3(O)C1=O)C2(C)C,Non-Toxic
15,C=C1[C@H](O)C[C@H]2[C@@H](/C=C(\C)C(=O)[C@@]3(O)C[C@H](C)[C@H](O)[C@@H]3[C@H]1O)C2(C)C,Non-Toxic
16,C=C1CC[C@H]2[C@@H](/C=C(\C)C(=O)[C@@]3(OC(C)=O)C[C@H](C)[C@H](OC(=O)c4ccccc4)[C@@H]3[C@H]1OC(C)=O)C2(C)C,Non-Toxic

# Molecular target: T1, PXR (NR1I2); CYP3A4 promoter reporter (Homo sapiens, UniProt O75469)
# T1 sequence (O75469 whole entry): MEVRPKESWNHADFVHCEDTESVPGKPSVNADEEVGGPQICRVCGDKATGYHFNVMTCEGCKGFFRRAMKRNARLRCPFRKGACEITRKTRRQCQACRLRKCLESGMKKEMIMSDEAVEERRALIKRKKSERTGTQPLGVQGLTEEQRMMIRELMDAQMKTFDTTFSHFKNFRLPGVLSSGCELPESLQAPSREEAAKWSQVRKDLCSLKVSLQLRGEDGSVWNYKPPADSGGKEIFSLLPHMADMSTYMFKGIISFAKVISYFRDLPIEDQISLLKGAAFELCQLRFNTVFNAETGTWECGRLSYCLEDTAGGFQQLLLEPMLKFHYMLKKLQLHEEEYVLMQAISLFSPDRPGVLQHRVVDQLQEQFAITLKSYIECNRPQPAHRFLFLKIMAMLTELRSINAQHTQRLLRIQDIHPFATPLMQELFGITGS
# Experiment: Agonist activity at human PXR transfected in human HEK293T cells co-transfected with CYP3A4-Luc plasmid at 10 uM incubated for 24 hrs by dual-luciferase reporter gene assay relative to control
row,"fold induction at 24 h, 10 µM",SMILES
1,6.9,C=C1[C@H](OC(=O)c2cccnc2)C[C@H]2[C@@H](/C=C(\C)C(=O)[C@@]3(OC(C)=O)C[C@H](C)[C@H](OC(=O)c4ccccc4)[C@@H]3[C@H]1OC(C)=O)C2(C)C
2,4.9,CC(=O)O[C@@H]1[C@H]2[C@@H](OC(=O)c3ccccc3)[C@@H](C)C[C@]2(OC(C)=O)C(=O)/C(C)=C/[C@@H]2[C@H](CC[C@H]1C)C2(C)C
3,3.4,CC(=O)O[C@H]1[C@@H](C)[C@H](OC(=O)c2ccccc2)C[C@H]2[C@@H](C[C@@H](C)C(=O)[C@@]3(OC(C)=O)C[C@H](C)[C@H](OC(=O)c4ccccc4)[C@H]13)C2(C)C

# Molecular target: T2, Nuclear receptor subfamily 1 group I member 2 (Homo sapiens, UniProt O75469)
# T2 sequence (O75469 whole entry): T1 sequence (O75469 whole entry)
# Experiment: Agonist activity at PXR in human HepaRG cells assessed as upregulation of CYP2B6 mRNA expression at 10 uM by RT-qPCR analysis
# Assay type: cell-based
# Outline: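 HepaRG cells exposed to test agents at 10 μM, with rifampicin (10 μM) as reference agonist. CYP2B6 mRNA quantified by RT-qPCR, normalized to β-ACTIN housekeeping gene. Mean ± SD, n = 3.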
row,Activity,SMILES
1,Active,C=C1[C@H](OC(=O)c2cccnc2)C[C@H]2[C@@H](/C=C(\C)C(=O)[C@@]3(OC(C)=O)C[C@H](C)[C@H](OC(=O)c4ccccc4)[C@@H]3[C@H]1OC(C)=O)C2(C)C
